Measured values as given in ChEMBL document CHEMBL2057074, “Design, synthesis and biological activity of 6-substituted carbamoyl benzimidazoles as new nonpeptidic angiotensin II AT₁ receptor antagonists” (Bioorg Med Chem, 2012).
Numbering of substitutions follows the chain as printed. Converted amounts (≈) assume the structure as drawn.

What was measured:
[1] = Toxicity against Photobacterium phosphoreum expressing T3 mutation after 15 mins by Microtox assay; format: organism-based
Outline: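 Microtox test with luminescent Photobacterium phosphoreum. Samples were incubated with bacteria for 15 min before reading inhibition of bacterial luminescence, testing up to the saturated concentration level. LC50 is the concentration in water inhibiting 50% of the test batch.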

[2] = target: T1, Type-1 angiotensin II receptor (Homo sapiens, UniProt P30556); test: Displacement of [125I]Sar1Ile8-Ang2 from angiotensin AT1 receptor after 180 mins by gamma counting
T1 sequence (P30556 whole entry): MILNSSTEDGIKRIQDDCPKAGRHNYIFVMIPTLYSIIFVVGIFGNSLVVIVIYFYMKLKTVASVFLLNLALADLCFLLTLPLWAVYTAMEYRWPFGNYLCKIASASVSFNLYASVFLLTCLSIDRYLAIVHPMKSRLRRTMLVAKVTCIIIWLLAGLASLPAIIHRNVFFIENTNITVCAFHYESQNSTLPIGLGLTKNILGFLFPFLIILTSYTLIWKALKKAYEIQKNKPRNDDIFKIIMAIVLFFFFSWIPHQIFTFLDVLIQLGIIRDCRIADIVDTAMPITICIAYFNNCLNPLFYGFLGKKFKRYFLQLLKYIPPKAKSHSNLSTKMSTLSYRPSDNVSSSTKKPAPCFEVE

[3] = target: T2, Type-1 angiotensin II receptor (Oryctolagus cuniculus, UniProt P34976); test: Antagonist activity at AT1 receptor in Japanese white rabbit thoracic aorta assessed as inhibition of […] contraction incubated 30 mins post KCl-induction for 1 hr; format: functional, tissue-based; conditions: read-out: pA2 (converted)
T2 sequence (P34976 whole entry): T1 sequence (P30556 whole entry) with I2M, V49A, I254V, I270V, R272H, R311K, T349S, A353V
Outline: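 Isolated rabbit aortic strips equilibrated 1 h with washes every 15 min. 67 mM KCl was given first to check tissue sensitivity and set the maximal contractile response. After a 30 min washout, test substances or their vehicles were added and contractile responses recorded.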

Rattus norvegicus = test: Antihypertensive activity in non-fasted spontaneous hypertensive rat assessed as decrease in mean arterial blood pressure at 10 mg/kg, po by tail plethysmography relative to control; format: functional, Artery
Outline: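 Male SHR aged 19–21 weeks, conscious and unanesthetised, six per group; controls got vehicle at 10 mL/kg. […] Blood pressure and heart rate measured by tail plethysmography after a warming period; data given as means SEM.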

| SMILES | LC50 at 0.25 h [1] [µg/mL] | IC50 [2] [nM] | Kb [3] [nM] | Activity (Rattus norvegicus) [mmHg] |
| --- | --- | --- | --- | --- |
| CCCc1nc2c(C)cc(-c3nc4ccccc4n3C)cc2n1Cc1ccc(-c2ccccc2C(=O)O)cc1 | 100 (≈ 194 µM) |  |  |  |
| CCCc1nc2c(C)cc(C(=O)NCc3ccccc3)cc2n1Cc1ccc(-c2ccccc2-c2nnn[nH]2)cc1 | 64 (≈ 118 µM) | 410 |  |  |
| CCCc1nc2c(C)cc(C(=O)NCc3ccccc3OC)cc2n1Cc1ccc(-c2ccccc2-c2nnn[nH]2)cc1 | 66 (≈ 115 µM) | 19.7 |  |  |
| CCCc1nc2c(C)cc(C(=O)NCc3cccc(OC)c3)cc2n1Cc1ccc(-c2ccccc2-c2nnn[nH]2)cc1 | > 100 | 78.3 |  |  |
| CCCc1nc2c(C)cc(C(=O)NCc3ccc(OC)cc3)cc2n1Cc1ccc(-c2ccccc2-c2nnn[nH]2)cc1 | > 100 | 119 |  |  |
| CCCc1nc2c(C)cc(C(=O)NCc3ccc(OC)c(OC)c3)cc2n1Cc1ccc(-c2ccccc2-c2nnn[nH]2)cc1 | > 100 | 96.8 |  |  |
| CCCc1nc2c(C)cc(C(=O)NCCc3ccccc3)cc2n1Cc1ccc(-c2ccccc2-c2nnn[nH]2)cc1 | > 100 | 1.3 | 4.79 |  |
| CCCc1nc2c(C)cc(C(=O)NCC(C)c3ccccc3)cc2n1Cc1ccc(-c2ccccc2-c2nnn[nH]2)cc1 (stereo not drawn) | > 100 | 0.9 | 1.7 | >30 |
| CCCc1nc2c(C)cc(C(=O)NCCc3cccc(OC)c3)cc2n1Cc1ccc(-c2ccccc2-c2nnn[nH]2)cc1 | > 100 | 2.6 | 14.8 |  |
| CCCc1nc2c(C)cc(C(=O)NCCc3ccc(OC)cc3)cc2n1Cc1ccc(-c2ccccc2-c2nnn[nH]2)cc1 | > 100 | 22.5 |  |  |
| CCCc1nc2c(C)cc(C(=O)NCCc3cc(OC)ccc3OC)cc2n1Cc1ccc(-c2ccccc2-c2nnn[nH]2)cc1 | > 100 | 78 |  |  |
| CCCc1nc2c(C)cc(C(=O)NCCc3ccc(OC)c(OC)c3)cc2n1Cc1ccc(-c2ccccc2-c2nnn[nH]2)cc1 | > 100 | 3.7 | 1.82 |  |
| CCCc1nc2c(C)cc(C(=O)NCCc3ccccc3F)cc2n1Cc1ccc(-c2ccccc2-c2nnn[nH]2)cc1 | 17 (≈ 29.6 µM) | 37.6 |  |  |
| CCCc1nc2c(C)cc(C(=O)NCCc3ccc(F)cc3)cc2n1Cc1ccc(-c2ccccc2-c2nnn[nH]2)cc1 | 60 (≈ 105 µM) | 209 |  |  |
| CCCCc1nc(Cl)c(CO)n1Cc1ccc(-c2ccccc2-c2nn[nH]n2)cc1 [LOSARTAN] | 331 (≈ 783 µM) |  |  |  |
